In ChEMBL document CHEMBL4177752, “Discovery of Novel Schizocommunin Derivatives as Telomeric G-Quadruplex Ligands That Trigger Telomere Dysfunction and the Deoxyribonucleic Acid (DNA) Damage Response” (J Med Chem, 2018):
The source made the active and inactive calls. The rule behind the calls is not given here.

Columns and labels:
[1] = Stabilization of F10T hairpin duplex DNA (unknown origin) assessed as change in melting temperature at 1 uM by FRET assay
Method in brief: (§1)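 FRET melting: 0.2 µM F21T or F10T (FAM/TAMRA-labelled), with or without 1.0 µM ligand, in 10 mM Tris-HCl pH 7.4 with 60 mM KCl. Excitation 470 nm, emission 530 nm, read every 1 °C from 37–99 °C at 1 °C/min with a 30 s hold. ΔTm = Tm(DNA+ligand) − Tm(DNA).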

Quadruplex DNA [2] = experiment: Stabilization of F21T telomeric G-quadruplex DNA (unknown origin) assessed as change in melting temperature at 1 uM by FRET assay; format: nucleic-acid assay; method in brief: as §1
Quadruplex DNA [3] = experiment: Stabilization of F21T telomeric G-quadruplex DNA (unknown origin) at 1 uM in presence of non-fluorescent duplex DNA ds26 by FRET assay; format: nucleic-acid assay
Method in brief: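 Competition FRET: 0.2 µM F21T with 1 µM ligand, plus or minus unlabelled duplex ds26 at 3 µM (15-fold) or 10 µM (50-fold), in 10 mM Tris-HCl pH 7.4 with 60 mM KCl. Melting monitored at 470/530 nm over 37–99 °C.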

HeLa = experiment: Antiproliferative activity against human HeLa cells after 48 hrs by MTT assay; format: functional, cell-based
Method in brief: (§2)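 Cells seeded at 5.0×10^3 per well and exposed to a range of compound concentrations for 48 h. MTT (2.5 mg/mL solution) was then added for 4 h, formazan was dissolved in DMSO, and OD was read at 570 nm. HL-60 was grown in RPMI-1640 with 10% FBS, the other lines in DMEM with 10% FBS, at 37 °C and 5% CO2. Triplicates; IC50 taken from mean OD versus concentration curves.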

SiHa [4] = experiment: Antiproliferative activity against human SiHa cells after 48 hrs by MTT assay; format: functional, cell-based; method in brief: as §2
[5] = Binding affinity to hairpin duplex DNA (unknown origin) by SPR method
Method in brief: (§3)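 SPR: biotinylated HTG21 or hairpin DNA (200 nM) was folded in 50 mM Tris-HCl pH 7.4 with 100 mM KCl and captured to about 1,000 RU on an NLC chip against a blank reference cell. Ligand at 0.625–40 µM was injected at 25 µL/min (400 s association, 300 s dissociation) at 25 °C. The chip was regenerated with 1 M KCl and blank sensorgrams were subtracted.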

A549 = experiment: Antiproliferative activity against human A549 cells after 48 hrs by MTT assay; format: functional, cell-based; conditions: A549, 48 h; method in brief: as §2
Quadruplex DNA [6] = experiment: Binding affinity to HTG21 telomeric G-quadruplex DNA (unknown origin) by SPR method; format: nucleic-acid assay; method in brief: as §3
HL-60 = experiment: Antiproliferative activity against human HL60 cells after 48 hrs by MTT assay; format: functional, cell-based; conditions: HL-60, 48 h; method in brief: as §2
U2OS [7] = experiment: Antiproliferative activity against human U2OS cells after 48 hrs by MTT assay; format: functional, cell-based; method in brief: as §2
[8] = Inhibition of telomerase (unknown origin) by TRAP-LIG assay; parameters: species or system Homo sapiens
[9] = Binding affinity to hairpin duplex DNA (unknown origin) at 40 uM by SPR method; method in brief: as §3
Quadruplex DNA [10] = experiment: Stabilization of telomeric G-quadruplex DNA in human SiHa cells assessed as increase in BG4 foci per nucleus at 2 uM after 24 hrs by DAPI staining-based immunofluorescence method relative to control; format: cell-based
Method in brief: (§4)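 Cells were treated 24 h with 2 µM compound or 0.1% DMSO, then fixed (4% paraformaldehyde), permeabilized (0.5% Triton X-100) and blocked (5% goat serum). Staining used BG4 (80 ng/µL, 37 °C 3 h) with anti-FLAG, and/or γ-H2AX, TRF2 or POT1 antibodies at 4 °C overnight. Alexa 488/555 secondaries and DAPI followed. Foci or co-localized foci per nucleus were counted by confocal microscopy; mean ± SEM, two-tailed unpaired t test.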

Quadruplex DNA [11] = experiment: Stabilization of telomeric G-quadruplex DNA in human U2OS cells assessed as increase in BG4 foci per nucleus at 2 uM after 24 hrs by DAPI staining-based immunofluorescence method; format: cell-based; method in brief: as §4
U2OS [12] = experiment: Cell cycle arrest in human U2OS cells at 1 uM after 12 hrs by propidium iodide staining-based flow cytometric method; format: functional
Method in brief: (§5)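 SiHa or U2OS cells (2.0×10^5 per well) were treated with compound or DMSO for 12 h, fixed in ice-cold 70% ethanol overnight, and stained with 50 µg/mL PI plus RNase A for 30 min at room temperature in the dark. 10,000 events were collected by flow cytometry to give the phase distribution.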

SiHa [13] = experiment: Cell cycle arrest in human SiHa cells at 1 uM after 12 hrs by propidium iodide staining-based flow cytometric method; format: functional; method in brief: as §5
Quadruplex DNA [14] = experiment: Stabilization of telomeric G-quadruplex DNA in human SiHa cells assessed as induction of DNA damage response by measuring gamma-H2AX foci formation per nucleus at 2 uM after 24 hrs by DAPI staining-based immunofluorescence method relative to control; format: cell-based; method in brief: as §4
Mus musculus = experiment: Toxicity in BALB/C-nu/nu mouse xenografted with human SiHa cells assessed as decrease in body weight at 1 mg/kg, ip administered daily for 3 weeks measured everyday during compound dosing; format: organism-based; conditions: in vivo, 504 h
Method in brief: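 SiHa cells (1×10^7 per 100 µL, serum-free DMEM) were injected subcutaneously. Grown tumors were divided into pieces and implanted into BALB/C-nu/nu mice. Caliper volume (1/2 × L × W²) and body weight were recorded daily; tumors were weighed at the end.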

CN(C)CCCNc1c2ccccc2nc2c1[nH]c1ccccc12
ΔTm [1]: 5.2 °C | ΔTm (Quadruplex DNA [2]): 11.6 °C | Activity (Quadruplex DNA [3]): inactive

CN(C)CCNc1cc2nc(/C=C3\C(=O)Nc4cc(N5CCN(C)CC5)c(F)cc43)[nH]c(=O)c2cc1F
ΔTm [1]: 0.3 °C | ΔTm (Quadruplex DNA [2]): 22.5 °C | IC50 (HeLa): 7.7 µM | IC50 (SiHa [4]): 11.4 µM | Kd [5]: 15 µM | IC50 (A549): 6 µM | Kd (Quadruplex DNA [6]): 6.2 µM | IC50 (HL-60): 2.8 µM | IC50 (U2OS [7]): 5.7 µM

CN1CCN(c2cc3c(cc2F)/C(=C/c2nc4cc(NCCN5CCCCC5)c(F)cc4c(=O)[nH]2)C(=O)N3)CC1
ΔTm [1]: 0.2 °C | ΔTm (Quadruplex DNA [2]): 21.4 °C | IC50 (HeLa): 2.8 µM | IC50 (SiHa [4]): 4.4 µM | Kd [5]: 16 µM | IC50 (A549): 1.4 µM | Kd (Quadruplex DNA [6]): 8.8 µM | IC50 (HL-60): 2.9 µM | IC50 (U2OS [7]): 5.3 µM

CN(C)CCCNc1cc2nc(/C=C3\C(=O)Nc4cc(N5CCN(C)CC5)c(F)cc43)[nH]c(=O)c2cc1F
ΔTm [1]: 0.1 °C | ΔTm (Quadruplex DNA [2]): 24.6 °C | IC50 [8]: 12.3 µM | IC50 (HeLa): 17.6 µM | IC50 (SiHa [4]): 4.9 µM | IC50 (A549): 5.9 µM | Activity (Quadruplex DNA [3]): Active | Activity [9]: inactive | Kd (Quadruplex DNA [6]): 7.6 µM | IC50 (HL-60): 3.8 µM | IC50 (U2OS [7]): 9 µM

CN(C)CCCNc1cc2nc(/C=C3/C(=O)Nc4cc(N5CCN(C)CC5)ccc43)n(C)c(=O)c2cc1F
ΔTm [1]: 0.1 °C | ΔTm (Quadruplex DNA [2]): 7.4 °C | IC50 (HeLa): 14 µM | IC50 (SiHa [4]): 14 µM | Kd [5]: > 40 µM | IC50 (A549): 15.4 µM | Kd (Quadruplex DNA [6]): 30 µM | IC50 (HL-60): 30.6 µM | IC50 (U2OS [7]): 12.5 µM

CN(C)CCCNc1ccc2c(=O)[nH]c(/C=C3\C(=O)Nc4ccccc43)nc2c1
ΔTm [1]: 0.1 °C | Activity (Quadruplex DNA [10]): inactive | ΔTm (Quadruplex DNA [2]): 8.4 °C | IC50 [8]: > 40 µM | IC50 (HeLa): 42.5 µM | IC50 (SiHa [4]): 27.6 µM | Activity (Quadruplex DNA [11]): inactive | Activity (U2OS [12]): inactive | Activity (SiHa [13]): inactive | IC50 (A549): 19.6 µM | Activity (Quadruplex DNA [3]): Active | Activity [9]: inactive | Kd (Quadruplex DNA [6]): > 40 µM | IC50 (HL-60): 4.1 µM | IC50 (U2OS [7]): 20.4 µM | Activity (Quadruplex DNA [14]): inactive

COc1cccc2c1C(=O)c1c(O)c3c(c(O)c1C2=O)C[C@@](O)(C(=O)CO)C[C@@H]3O[C@H]1C[C@H](N)[C@H](O)[C@H](C)O1 [DOXORUBICIN]
Activity (Mus musculus): Toxic

CN1CCN(c2ccc3c(c2)NC(=O)/C3=C\c2nc3cc(NCCN4CCCC4)c(F)cc3c(=O)[nH]2)CC1
ΔTm [1]: 0.2 °C | ΔTm (Quadruplex DNA [2]): 18.6 °C | IC50 (HeLa): 17.4 µM | IC50 (SiHa [4]): 10.9 µM | IC50 (A549): 4.1 µM | Activity [9]: inactive | Kd (Quadruplex DNA [6]): > 40 µM | IC50 (HL-60): 3.6 µM | IC50 (U2OS [7]): 6.4 µM

CCN(CC)CCCN1C(=O)/C(=C\c2nc3cc(N4CCN(C)CC4)c(F)cc3c(=O)[nH]2)c2ccccc21
ΔTm [1]: 0.3 °C | ΔTm (Quadruplex DNA [2]): 5.8 °C | IC50 (HeLa): > 50 µM | IC50 (SiHa [4]): > 50 µM | IC50 (A549): > 50 µM | Activity [9]: inactive | Kd (Quadruplex DNA [6]): > 40 µM | IC50 (HL-60): 13.2 µM | IC50 (U2OS [7]): > 50 µM

CN1CCN(c2ccc3c(c2)NC(=O)/C3=C\c2nc3cc(NCCN4CCCCC4)c(F)cc3c(=O)[nH]2)CC1
ΔTm [1]: 0.2 °C | ΔTm (Quadruplex DNA [2]): 18.7 °C | IC50 (HeLa): 20.5 µM | IC50 (SiHa [4]): 5.4 µM | IC50 (A549): 1.8 µM | Activity [9]: inactive | Kd (Quadruplex DNA [6]): > 40 µM | IC50 (HL-60): 2.8 µM | IC50 (U2OS [7]): 3.6 µM

CN(C)CCCNc1cc2nc(/C=C3/C(=O)Nc4ccccc43)n(CCCN(C)C)c(=O)c2cc1F
ΔTm [1]: 0.1 °C | ΔTm (Quadruplex DNA [2]): 9.2 °C | IC50 (HeLa): 27.1 µM | IC50 (SiHa [4]): 30.5 µM | IC50 (A549): 18.2 µM | Activity [9]: inactive | Kd (Quadruplex DNA [6]): > 40 µM | IC50 (HL-60): 8.2 µM | IC50 (U2OS [7]): 28.4 µM

CN(C)CCCNc1cc2nc(/C=C3\C(=O)Nc4cc(N5CCOCC5)c(F)cc43)[nH]c(=O)c2cc1F
ΔTm [1]: 0.1 °C | ΔTm (Quadruplex DNA [2]): 11.9 °C | IC50 (HeLa): 30.1 µM | IC50 (SiHa [4]): > 50 µM | IC50 (A549): > 50 µM | Activity [9]: inactive | Kd (Quadruplex DNA [6]): > 40 µM | IC50 (HL-60): 3.4 µM | IC50 (U2OS [7]): > 50 µM

CCN(CC)CCCNc1cc2nc(/C=C3\C(=O)Nc4cc(N5CCN(C)CC5)ccc43)[nH]c(=O)c2cc1F
ΔTm [1]: 0.2 °C | ΔTm (Quadruplex DNA [2]): 20.6 °C | IC50 (HeLa): 10 µM | IC50 (SiHa [4]): 2.8 µM | IC50 (A549): 2.3 µM | Activity [9]: inactive | Kd (Quadruplex DNA [6]): 7.4 µM | IC50 (HL-60): 5.4 µM | IC50 (U2OS [7]): 7.6 µM
